The values below come from article PMC9494814 (Cell, 2022).

One assay has as its system αIIbβ3 on platelets. To be noted: cited from earlier work; for LIBS epitopes on platelets in platelet-rich plasma: ref Baba et al., 2001, Murphy et al.
Assay [1] deals with αIIbβ3 on washed human platelets (Homo sapiens, UniProt P05106+P08514). The assay can be described thus: Platelets LIBS exposure assay. It counts as cell-based. The gist of the method: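 Blood from drug-free healthy donors was taken into acid-citrate-dextrose. PRP was spun (140xg, 12 min), given PGE1 at 50 ng/ml, pelleted, washed in citrate-dextrose buffer pH 6.5 and resuspended in Tyrode's pH 7.4 with 1% BSA and 1 mM Ca²⁺/Mg²⁺. […] Read-out was unwashed flow cytometry MFI, over three days with two donors.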

Assay [2] concerns the target T1, αIIbβ3 headpiece (Homo sapiens, UniProt P05106+P08514). The assay is described as follows: Size-exclusion chromatography. As to conditions: 10 μM drug; for effect on αIIbβ3 headpiece conformation in gel filtration: Mg2+ and Mn2+ buffers. The format is biochemical. The gist of the method: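 Superdex 200 column equilibrated with 10 µM test compound in HEPES-buffered saline containing either 1 mM Mg2+/1 mM Ca2+ or 2 mM Mn2+/0.2 mM Ca2+. αIIbβ3 headpiece (30 µg) pre-incubated 30 min at RT with 60 µM compound in matching buffer, then chromatographed. Hydrodynamic radius taken from elution. Two runs, or one, per compound; controls ≥3.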

For assay [3], the target named is T1, αIIbβ3 headpiece. As to conditions: for conformational state of headpiece molecules in the crystal lattice: state 1 closed, state 8 open. The gist of the method: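 Closed αIIbβ3 headpiece–10E5 Fab crystals stabilised in 15% PEG 8000, 0.2 M ammonium sulfate, 0.1 M Tris-HCl pH 8.9, with glycerol raised in 5% steps to 15%. Compound (0.1-1 mM) added in the final 20% glycerol cryo step, with 1 mM MgCl2/1 mM CaCl2 or 2 mM MnCl2/0.2 mM CaCl2. Soaked 4 h, plunge-frozen in liquid N2. Synchrotron diffraction data collected, then structure refinement.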

A further assay addresses αIIbβ3_N305T (Homo sapiens, UniProt P05106+P08514, N331T). The assay is described as follows: MBC319.4 Fab LIBS epitope exposure on αIIbβ3_N305T transfectants. The format is cell-based. As to conditions: αIIbβ3 N305T transfectants, inhibitors at 100x Kd. The method in brief:
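αIIbβ3_N305T transfectants of α5/αV-knockout Expi293F cells, harvested 48 h post-transfection and EDTA-washed. Incubated with 20 nM Alexa647-labelled MBC319.4 Fab and test compound in L-15 with 0.1% BSA, equilibrated 2 h at 22°C. Fab binding read by flow cytometry without washing, as MFI.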

For assay [4], the system named is clot retraction in human PRP. The assay can be described thus: Clot retraction in platelet-rich plasma. To be noted: thrombin. It counts as cell-based. The method in brief: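 Citrated human PRP pre-incubated 20 min at RT with test compound or buffer (in Tyrode's buffer + 1% BSA) at several concentrations. Glass-tube clot retraction started with thrombin (7.5 U/ml stock) at 37°C and imaged every 15 min. Retraction = 1 − (clot area/whole reaction area). IC50 at 30 and 90 min from a three-parameter inhibitor-response fit. Three runs, PRP from three donors.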

Another assay addresses αIIbβ3 WT (Homo sapiens, UniProt P05106+P08514). The assay is described as follows: MBC319.4 Fab LIBS epitope exposure on αIIbβ3 WT transfectants. As to conditions: inhibitors at 100x Kd. It counts as cell-based. The method in brief: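 Cells transiently transfected with αIIbβ3 received valproic acid (3 mM final) and glucose (0.4%) at 24 h, and were washed at 48 h in EDTA-containing then plain L-15/0.1% BSA. Cells were incubated with 20 nM Alexa647-MBC319.4 Fab plus inhibitor (Kd from FITC-echistatin competition on WT transfectants) in L15/0.1% BSA, 22°C for 2 h. Read-out was unwashed flow cytometry.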

Setting [5] is: after activation with thrombin 0.5 U/ml.

Where two headings read alike, the source gives them in different places.

As for `CN1CCN(C(=N)c2ccc(C3=NOC(CN4CCN(CC(=O)O)CC4)C3)cc2)CC1` (centres unmarked) [BMS4, 2-(4-((3-(4-(imino(4-methylpiperazin-1-yl)methyl)phenyl)-4,5-dihydroisoxazol-5-yl)methyl)piperazin-1-yl)acetic acid], the LIBS on platelets entry with αIIbβ3 on platelets (Mg2+ ref Breth et al., 2005) was “not to induce LIBS”. In addition, in assay [1] (setting [5]), the “LIBS epitope exposure (integrin extension) on washed platelets” value (shortened to “LIBS epitope exposure”) is recorded as “decreased”. Also, the figures for the “effect on αIIbβ3 headpiece opening in gel filtration” value (shortened to “effect on αIIbβ3 headpiece opening”) on αIIbβ3 headpiece [2] (1 mM Mg2+/1 mM Ca2+) and on αIIbβ3 headpiece [2] (2 mM Mn2+/0.2 mM Ca2+) were “neither UR-2922 nor BMS4 increased the hydrodynamic radius” and “shifted the headpiece to a smaller hydrodynamic radius than the control”, respectively. The “effect on structure of closed αIIbβ3 headpiece in crystals” value (“effect on structure” below) on αIIbβ3 headpiece [3] (soaked in Mg2+) and at αIIbβ3 headpiece [3] (soaked in Mn2+) was “no structural perturbation” throughout. Moreover, at αIIbβ3_N305T, the “LIBS (MBC319.4) epitope exposure” value is listed as “significantly suppressed LIBS induction”.
In the case of `N=C(N)c1ccc(C2=NOC(CN3CCN(CC(=O)O)CC3)C2)cc1` (centres unmarked) [BMS4–1, 3-(4-((3-(4-carbamimidoylphenyl)-4,5-dihydroisoxazol-5-yl)methyl)piperazin-1-yl)acetic acid], the “inhibition of clot retraction” value in assay [4] is “effective”. Besides, the “LIBS epitope exposure” value in assay [1] (setting [5]) is recorded as “decreased”. In addition, the “effect on αIIbβ3 headpiece conformation in gel filtration” value (“effect on αIIbβ3 headpiece conformation” for short) on αIIbβ3 headpiece [2] is recorded as “closure stabilizing”. At αIIbβ3 headpiece [3] (soaked in Mn2+), the “effect on structure” value was “remained in the closed state”. At αIIbβ3_N305T, the “LIBS (MBC319.4) epitope exposure” value is “significantly suppressed LIBS induction”.
As to `N=C(N)c1ccc(C2=NOC(CN3CCC(CC(=O)O)CC3)C2)cc1` (centres unmarked) [BMS4–2, 2-(1-((3-(4-carbamimidoylphenyl)-4,5-dihydroisoxazol-5-yl)methyl)piperidin-4-yl)acetic acid], the “inhibition of clot retraction” value in assay [4] was “effective”. Besides, the “LIBS epitope exposure” value in assay [1] (setting [5]) was “showing significant induction except for BMS4–2 (p=0.06)”. Also, the “effect on αIIbβ3 headpiece opening” value at αIIbβ3 headpiece [2] (2 mM Mn2+/0.2 mM Ca2+) is “stabilized headpiece opening”. Also, at αIIbβ3 headpiece [3] (soaked in Mn2+), the “Ser-123 sidechain oxygen - MIDAS Mn2+ ion distance” value came out at 3.7±0.1 Å and the “conformational state of headpiece molecules in the crystal lattice” value was “state 2”.
`O=C(O)CN1CCN(CC2CC(C3CCNCC3)=NO2)CC1` (centres unmarked) [BMS4–3, 2-(4-((3-(piperidin-4-yl)-4,5-dihydroisoxazol-5-yl)methyl)piperazin-1-yl)acetic acid]: at αIIbβ3 headpiece [2], the “effect on αIIbβ3 headpiece conformation” value is recorded as “closure stabilizing”. The “effect on structure” value at αIIbβ3 headpiece [3] (soaked in Mn2+) is “remained in the closed state”.
In the case of `Cl.Cl.Cl.N=C(N)c1ccc(N2CCN(C3CCN(CC(=O)O)CC3)CC2)cc1` [GR144053], the “LIBS epitope exposure” value in assay [1] (setting [5]) is “decreased”. In addition, the “effect on αIIbβ3 headpiece conformation” value on αIIbβ3 headpiece [2] is on record as “closing”. For the same compound, on αIIbβ3 headpiece [3] (soaked in Mn2+), the “conformational state of headpiece molecules in the crystal lattice” value was “state 1”. In addition, the “LIBS (MBC319.4) epitope exposure” value at αIIbβ3_N305T is listed as “significantly suppressed LIBS induction”.
Consider `N=C(N)c1ccc(-c2ccc(OC[C@@H]3C[C@@H](CC(=O)O)C(=O)N3)cc2)cc1` [fradafiban, 2-((3S,5S)-5-(((4’-carbamimidoyl-[1,1’-biphenyl]-4-yl)oxy)methyl)-2-oxopyrrolidin-3-yl)acetic acid], for which the “LIBS epitope exposure” value in assay [1] (absence of thrombin) is listed as “modestly but significantly induced integrin extension”. Also, the “effect on αIIbβ3 headpiece opening” value on αIIbβ3 headpiece [2] (1 mM Mg2+/1 mM Ca2+) is “did not cause headpiece opening”; at αIIbβ3 headpiece [2] (2 mM Mn2+/0.2 mM Ca2+), “induced headpiece opening as completely as tirofiban”. For the same compound, the entries for the “effect on structure” value at αIIbβ3 headpiece [3] (soaked in Mg2+) and on αIIbβ3 headpiece [3] (soaked in Mn2+) were “did not cause any conformational change” and “induced a 2 Å movement in the β1-α1 loop at the Cα atom of Ser-123 toward ligand”, respectively.
Consider `N=C(N)c1ccc(N2C[C@H](CN3CCN(CCC(=O)O)CC3)OC2=O)cc1` [gantofiban analog, (S)-3-(4-((3-(4-carbamimidoylphenyl)-2-oxooxazolidin-5-yl)methyl)piperazin-1-yl)propanoic acid], for which the “effect on αIIbβ3 headpiece conformation” value at αIIbβ3 headpiece [2] was “does in both Mg^2+ and Mn^2+”. Further, on αIIbβ3 headpiece [3] (soaked in Mn2+), the “effect on structure” value was “induced movement of the β1-α1 loop and Ser-123 sidechain oxygen into the position of water 1”.
`[H]/N=C(/N)c1ccc(C(=O)N[C@@H](Cc2ccc(O)cc2)C(=O)N2CCC(OCC(=O)O)CC2)cc1` [lamifiban]: in the assay with αIIbβ3 on platelets (1998), the “LIBS epitopes on platelets in platelet-rich plasma” value was “not to induce LIBS epitopes”. Also, the “exposure of LIBS epitopes on αIIbβ3 on platelets” value with αIIbβ3 on platelets (ref Murphy et al., 1998) was “did not induce exposure of LIBS epitopes”. In addition, the “LIBS epitope exposure” value in assay [1] (absence of thrombin) is given as “modestly but significantly induced integrin extension”. Also, the “effect on αIIbβ3 headpiece opening” value was “did not cause headpiece opening” on αIIbβ3 headpiece [2] (1 mM Mg2+/1 mM Ca2+) and “induced headpiece opening as completely as tirofiban” on αIIbβ3 headpiece [2] (2 mM Mn2+/0.2 mM Ca2+). Moreover, the “effect on structure” value on αIIbβ3 headpiece [3] (soaked in Mg2+) is reported as “did not cause any conformational change”; on αIIbβ3 headpiece [3] (soaked in Mn2+), “induced a 2 Å movement in the β1-α1 loop at the Cα atom of Ser-123 toward ligand”.
In the case of `CN1Cc2cc(C(=O)N3CCC(C4CCNCC4)CC3)ccc2N[C@@H](CC(=O)O)C1=O` [lotrafiban, (S)-2-(7-([4,4’-bipiperidine]-1-carbonyl)-4-methyl-3-oxo-2,3,4,5-tetrahydro-1H-benzo[e][1,4]diazepin-2-yl)acetic acid], the “LIBS (MBC319.4) epitope exposure” value on αIIbβ3 WT is listed as “strongly induced LIBS exposure”. For the same compound, the “LIBS epitope exposure” value in assay [1] (absence of thrombin) is recorded as “Stronger extension”. At αIIbβ3 headpiece [2] (1 mM Mg2+/1 mM Ca2+), the “effect on αIIbβ3 headpiece opening” value is recorded as “caused the headpiece to elute earlier in gel filtration”. Besides, the “hydrodynamic radius of αIIbβ3 headpiece” value at αIIbβ3 headpiece [2] (2 mM Mn2+/0.2 mM Ca2+) was ~ 5.36 nm. Also, the “effect on structure” value at αIIbβ3 headpiece [3] (soaked in Mg2+) was “Ser-123 displaced water 1 to coordinate directly to the MIDAS metal ion”.
Regarding `CCOC(=O)COC1CCN(C(=O)[C@H](C)NC(=O)c2ccc(C(=N)NO)cc2)CC1` [sibrafiban], the “inhibition of clot retraction” value in assay [4] is “effective”. Also, in the assay with αIIbβ3 on platelets (1998), the “LIBS epitopes on platelets in platelet-rich plasma” value is “not to induce LIBS epitopes”. The “LIBS epitope exposure” value in assay [1] (absence of thrombin) is listed as “modestly but significantly induced integrin extension”. For the same compound, the “effect on αIIbβ3 headpiece opening” value is listed as “did not cause headpiece opening” on αIIbβ3 headpiece [2] (1 mM Mg2+/1 mM Ca2+) and “induced headpiece opening as completely as tirofiban” on αIIbβ3 headpiece [2] (2 mM Mn2+/0.2 mM Ca2+). The “effect on structure” value at αIIbβ3 headpiece [3] (soaked in Mg2+) is listed as “did not cause any conformational change”; at αIIbβ3 headpiece [3] (soaked in Mn2+), “induced a 2 Å movement in the β1-α1 loop at the Cα atom of Ser-123 toward ligand”.
Turning to “(2S)-2-((butoxycarbonyl)amino)-3-(2-(3-(4-carbamimidoylphenyl)-4,5-dihydroisoxazol-5-yl)acetamido)propanoic acid [roxifiban]”, the “LIBS (MBC319.4) epitope exposure” value at αIIbβ3 WT is reported as “Weaker but significant induction”. Further, the “inhibition of clot retraction” value in assay [4] is on record as “effective”. Further, in assay [1] (absence of thrombin), the “LIBS epitope exposure” value is listed as “Stronger extension”. On αIIbβ3 headpiece [2] (1 mM Mg2+/1 mM Ca2+), the “effect on αIIbβ3 headpiece opening” value is “caused the headpiece to elute earlier in gel filtration”. The “hydrodynamic radius of αIIbβ3 headpiece” value on αIIbβ3 headpiece [2] (2 mM Mn2+/0.2 mM Ca2+) is reported as ~ 5.36 nm. For the same compound, on αIIbβ3 headpiece [3] (soaked in Mn2+), the “effect on structure” value was “Ser-123 displaced water 1 to coordinate directly to the MIDAS metal ion”.
Regarding eptifibatide, the “LIBS (MBC319.4) epitope exposure” value on αIIbβ3 WT was “strongly induced LIBS exposure”. In addition, in assay [1] (absence of thrombin), the “LIBS epitope exposure” value was “Stronger extension”. The “effect on structure” value at αIIbβ3 headpiece [3] (soaked in Mg2+) is reported as “Ser-123 displaced water 1 to coordinate directly to the MIDAS metal ion”.
In the case of “fibrinogen γ C-terminal dodecapeptide: fibrinogen γ C-terminal dodecapeptide HHLGGAKQAGDV”, the “LIBS (MBC319.4) epitope exposure” value in the assay with αIIbβ3 WT is “Weaker but significant induction”.
